Experimental data: ChEMBL document CHEMBL1147694, “Synthesis and biological activity of conjugates between paclitaxel and the cell delivery vector penetratin” (Bioorg Med Chem Lett, 2006); call rule not given here

Key:
[1] = test system: A549; experiment: Antiproliferative activity against human A549 cell line by MTT assay after 72 hrs; type: functional, cell-based
Outline: (§1)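 Human tumour cells, MCF7 (breast) and A549 (lung), were exposed to test compounds for 72 h, and growth was read by MTT assay. IC50 is the concentration giving 50% growth inhibition, taken as the mean of three independent experiments.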

[2] = test system: MCF7; experiment: Antiproliferative activity against human MCF7 cell line by MTT assay after 72 hrs; type: functional, cell-based; outline: as §1
[3] = test system: MCF7; experiment: Antiproliferative activity against human MCF7 cell line by MTT assay after 1 hr; type: functional, cell-based; settings: MCF7, 1 h
Outline: (§2)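 Cells were exposed to the conjugates for a short 1 h period, and viability was then quantified by MTT assay.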

[4] = test system: A549; experiment: Antiproliferative activity against human A549 cell line by MTT assay after 1 hr; type: functional, cell-based; settings: A549, 1 h; outline: as §2
[5] = Half life in tissue culture medium; type: ADME
Outline: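 Compounds were dissolved in DMEM with 10% foetal calf serum at 1 to 40 (concentration range) and incubated at 37 °C. Aliquots were withdrawn over time and analysed by RP-HPLC and mass spectrometry to give half-life. Analytical RP-HPLC used a MeCN gradient in water with 0.1% TFA over 20 min at 25 °C.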

[6] = Aqueous solubility of the compound; type: physicochemical
[7] = Homo sapiens, A549, 72 h, read-out: IC50
[8] = Homo sapiens, MCF7, 72 h, read-out: IC50

| Compound | IC50 [1, 7] [nM] | IC50 [2, 8] [nM] | IC50 [3] [nM] | IC50 [4] [nM] | half-life [5] [min] | solubility [6] [µg/mL] | IC50 ([2]; mcf7) | IC50 ([1]; a549) |
| --- | --- | --- | --- | --- | --- | --- | --- | --- |
| CSCC[C@H](NC(=O)[C@H](CCCN=C(N)N)NC(=O)[C@H](CCCN=C(N)N)NC(=O)CC(N)CSC1CC(=O)N(CCC(=O)O[C@@H](C(=O)O[C@@H]2C(C)=CC3[C@@H](OC(C)=O)C(=O)[C@@]4(C)[C@H]([C@H](OC(=O)c5ccccc5)[C@@]2(O)C3(C)C)[C@]2(OC(C)=O)CO[C@@H]2C[C@@H]4O)[C@@H](NC(=O)c2ccccc2)c2ccccc2)C1=O)C(=O)N[C@@H](CCCCN)C(=O)N[C@@H](Cc1c[nH]c2ccccc12)C(=O)N[C@@H](CCCCN)C(=O)N[C@@H](CCCCN)C(N)=O (stereo partly specified) | < 15 | < 15 | 325 | 43 | > 480 | > 10000 | – | – |
| CC[C@H](C)[C@H](NC(=O)[C@H](CCCCN)NC(=O)[C@@H](NC(=O)[C@H](CCC(N)=O)NC(=O)[C@@H](N)CCCNC(=N)N)[C@@H](C)CC)C(=O)N[C@@H](Cc1c[nH]c2ccccc12)C(=O)N[C@@H](Cc1ccccc1)C(=O)N[C@@H](CCC(N)=O)C(=O)N[C@@H](CC(N)=O)C(=O)N[C@@H](CCCNC(=N)N)C(=O)N[C@@H](CCCNC(=N)N)C(=O)N[C@@H](CCSC)C(=O)N[C@@H](CCCCN)C(=O)N[C@@H](Cc1c[nH]c2ccccc12)C(=O)N[C@@H](CCCCN)C(=O)N[C@@H](CCCCN)C(N)=O [PENETRATIN] | – | – | – | – | – | – | Not Active | Not Active |
| H-RRMKWKK-NH2 | – | – | – | – | – | – | Not Active | Not Active |

Continued, values first:

| IC50 [1, 7] [nM] | IC50 [2, 8] [nM] | IC50 [3] [nM] | IC50 [4] [nM] | half-life [5] [min] | solubility [6] [µg/mL] | IC50 ([2]; mcf7) | IC50 ([1]; a549) | Compound |
| --- | --- | --- | --- | --- | --- | --- | --- | --- |
| 270 | – | – | – | – | – | – | – | CC[C@H](C)[C@H](NC(=O)[C@H](CCCCN)NC(=O)[C@@H](NC(=O)[C@H](CCC(N)=O)NC(=O)[C@H](CCCN=C(N)N)NC(=O)CC(N)CSC1CC(=O)N(CCC(=O)O[C@@H](C(=O)O[C@@H]2C(C)=CC3[C@@H](OC(C)=O)C(=O)[C@@]4(C)[C@H]([C@H](OC(=O)c5ccccc5)[C@@]2(O)C3(C)C)[C@]2(OC(C)=O)CO[C@@H]2C[C@@H]4O)[C@@H](NC(=O)c2ccccc2)c2ccccc2)C1=O)[C@@H](C)CC)C(=O)N[C@@H](Cc1c[nH]c2ccccc12)C(=O)N[C@@H](Cc1ccccc1)C(=O)N[C@@H](CCC(N)=O)C(=O)N[C@@H](CC(N)=O)C(=O)N[C@@H](CCCN=C(N)N)C(=O)N[C@@H](CCCN=C(N)N)C(=O)N[C@@H](CCSC)C(=O)N[C@@H](CCCCN)C(=O)N[C@@H](Cc1c[nH]c2ccccc12)C(=O)N[C@@H](CCCCN)C(=O)N[C@@H](CCCCN)C(=O)O (stereo partly specified) |
| < 15 | < 17 | 202 | 618 | > 480 | – | – | – | CC[C@H](C)[C@H](NC(=O)[C@H](CCCCN)NC(=O)[C@@H](NC(=O)[C@H](CCC(N)=O)NC(=O)[C@H](CCCN=C(N)N)NC(=O)CC(N)CSC1CC(=O)N(CCC(=O)O[C@@H](C(=O)O[C@@H]2C(C)=CC3[C@@H](OC(C)=O)C(=O)[C@@]4(C)[C@H]([C@H](OC(=O)c5ccccc5)[C@@]2(O)C3(C)C)[C@]2(OC(C)=O)CO[C@@H]2C[C@@H]4O)[C@@H](NC(=O)c2ccccc2)c2ccccc2)C1=O)[C@@H](C)CC)C(=O)N[C@@H](Cc1c[nH]c2ccccc12)C(=O)N[C@@H](Cc1ccccc1)C(=O)N[C@@H](CCC(N)=O)C(=O)N[C@@H](CC(N)=O)C(=O)N[C@@H](CCCN=C(N)N)C(=O)N[C@@H](CCCN=C(N)N)C(=O)N[C@@H](CCSC)C(=O)N[C@@H](CCCCN)C(=O)N[C@@H](Cc1c[nH]c2ccccc12)C(=O)N[C@@H](CCCCN)C(=O)N[C@@H](CCCCN)C(N)=O (stereo partly specified) |
| < 15 | < 15 | 43 | 28 | – | < 10 | – | – | CC(=O)O[C@H]1C(=O)[C@@]2(C)[C@H]([C@H](OC(=O)c3ccccc3)[C@]3(O)C[C@H](OC(=O)[C@H](O)[C@@H](NC(=O)c4ccccc4)c4ccccc4)C(C)=C1C3(C)C)[C@]1(OC(C)=O)CO[C@@H]1C[C@@H]2O [PACLITAXEL] |
